{
  "source": "paper PMC8796305",
  "about": "(ACS Central Science, 2022)",
  "experiment": "Human plasma stability assay",
  "type": "in vitro ADME",
  "conditions": "37 °C",
  "in_short": "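Lyophilised human plasma reconstituted in sterile water, stored in aliquots at −80 °C, and thawed at room temperature (three aliquots per compound). Each aliquot spiked with test compound from a 2 mM DMSO stock; Angiotensin I as positive control. Incubated at 37 °C. Samples taken at […], quenched with water/acetonitrile, centrifuged (17 000g, 4 °C, 1 h), and supernatants concentrated.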",
  "data": [
    {"substance": "Angiotensin I (DRVYIHPFHL; Angiotensin-1; UniProt P01019 25-34, looked up)", "values": [
      {"measurement": "Time to complete degradation in human plasma", "result": "≤ 4", "unit": "h"}
    ]}
  ]
}
